# Source: ChEMBL document CHEMBL1158964, “Isolation and cytotoxicity of two new flavonoids from Chrysosplenium grayanum and related flavonols” (1991)
# Tested on: KB
# Test: Cytotoxicity against human KB cells after 72 hrs
# Type: functional
# Conditions: read-out: ED50 (the source's name)
# Outline: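 KB cells kept in MEM with 5% fetal calf serum; assay run largely per NCI guidelines in 24-well plates in a CO₂ incubator. Cells assayed after 72 h by a literature procedure. ED₅₀ estimated from semi-log plots of sample concentration (μg/ml) against percent viable cells; three determinations.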
row,Compound,EC50 [µg/mL]
1,COC(=O)c1cc(O)c(OC)c(O)c1,8.62
2,COc1cc2oc(-c3ccc(O)c(O)c3)c(OC)c(=O)c2c(O)c1OC [CHRYSOSPLENOL D],13.9
3,COc1cc(O)c2c(=O)c(OC)c(-c3cc(OC)c(OC)cc3O)oc2c1 [CHRYSOSPLENOL E],> 25
4,COc1cc(O)c2c(=O)c(OC)c(-c3cc(O)c(OC)cc3O)oc2c1 [OXYAYANIN A],1.99
5,COc1cc(O)c2c(=O)c(OC)c(-c3cc(OC)c(O)cc3O)oc2c1 [CHRYSOSPLENOL F],> 25
6,COc1cc(O)c(-c2oc3cc(OC)c(OC)c(O)c3c(=O)c2OC)cc1OC [BRICKELLIN],> 25
7,COc1cc(-c2oc3cc(OC)c(O)c(O)c3c(=O)c2OC)ccc1O [CHRYSOSPLENOL C],11.2
8,COc1cc(O)c2c(=O)c(OC)c(-c3cc(O)c(OC)cc3OC)oc2c1 [CHRYSOSPLENOL G],8.61
9,COc1cc(-c2oc3cc(OC)c(OC)c(O)c3c(=O)c2OC)ccc1O [CHRYSOSPLENOL B],7.42
10,COc1cc(O)c2c(=O)c(OC)c(-c3ccc(OC)c(OC)c3)oc2c1 [RETUSIN],> 25
